Experimental data from ChEMBL document CHEMBL1152266, “Synthesis of 3,6-diazabicyclo[3.1.1]heptanes as novel ligands for neuronal nicotinic acetylcholine receptors” (Bioorg Med Chem Lett, 2008).
pKi: −log10 of the molar value.

What was measured:
[1] = target: Neuronal acetylcholine receptor; alpha4/beta2 (Rattus norvegicus, UniProt P09483+P12390); assay: Displacement of [3H]epibatidine form alpha4beta2 nAChR in rat cortex
In short: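 Radioligand binding in rat cortex tissue using [³H]-epibatidine to label α4β2 sites. Ki reported as the mean (% coefficient of variation) of three independent determinations.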

Rattus norvegicus = organism: Rattus norvegicus; assay: Selectivity ratio of Ki for rat alpha7 nAChR to Ki for rat alpha4beta2 nAChR
[2] = target: Neuronal acetylcholine receptor subunit alpha-7 (Rattus norvegicus, UniProt Q05941); assay: Displacement of [3H]alpha-bungarotoxin form alpha7 nAChR in rat cortex
Neuronal acetylcholine receptor subunit alpha-7, sequence (Q05941 whole entry): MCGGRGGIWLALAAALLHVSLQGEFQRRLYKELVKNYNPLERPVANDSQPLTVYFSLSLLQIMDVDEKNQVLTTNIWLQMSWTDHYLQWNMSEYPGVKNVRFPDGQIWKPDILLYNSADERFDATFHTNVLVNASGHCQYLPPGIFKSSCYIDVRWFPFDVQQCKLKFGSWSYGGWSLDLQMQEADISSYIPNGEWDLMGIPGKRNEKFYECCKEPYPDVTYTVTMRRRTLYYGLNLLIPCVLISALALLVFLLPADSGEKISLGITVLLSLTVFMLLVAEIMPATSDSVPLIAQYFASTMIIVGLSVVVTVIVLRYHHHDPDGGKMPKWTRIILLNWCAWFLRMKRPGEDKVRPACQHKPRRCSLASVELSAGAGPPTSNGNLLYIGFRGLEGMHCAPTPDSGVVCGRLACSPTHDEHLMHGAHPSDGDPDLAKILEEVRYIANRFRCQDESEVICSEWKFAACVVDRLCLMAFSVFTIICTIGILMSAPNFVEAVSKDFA

Neuronal acetylcholine receptor; alpha4/beta2, sequence (P09483 whole entry): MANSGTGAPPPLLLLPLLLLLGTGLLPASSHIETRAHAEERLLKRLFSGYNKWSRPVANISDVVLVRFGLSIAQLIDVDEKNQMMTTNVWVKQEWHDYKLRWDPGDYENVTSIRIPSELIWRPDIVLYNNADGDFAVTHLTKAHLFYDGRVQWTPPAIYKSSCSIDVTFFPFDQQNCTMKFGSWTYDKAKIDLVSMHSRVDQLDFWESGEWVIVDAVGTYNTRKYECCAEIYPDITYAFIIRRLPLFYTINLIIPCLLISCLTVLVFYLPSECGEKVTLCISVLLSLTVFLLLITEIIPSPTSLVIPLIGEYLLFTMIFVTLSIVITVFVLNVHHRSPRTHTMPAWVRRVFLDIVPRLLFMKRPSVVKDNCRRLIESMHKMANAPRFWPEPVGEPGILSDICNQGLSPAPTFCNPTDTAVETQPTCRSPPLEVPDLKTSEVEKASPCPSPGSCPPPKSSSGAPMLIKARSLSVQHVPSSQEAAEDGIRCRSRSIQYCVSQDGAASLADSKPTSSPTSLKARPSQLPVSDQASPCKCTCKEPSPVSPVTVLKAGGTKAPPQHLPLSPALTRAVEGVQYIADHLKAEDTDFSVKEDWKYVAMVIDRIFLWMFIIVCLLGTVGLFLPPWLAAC
Neuronal acetylcholine receptor; alpha4/beta2, sequence (P12390 whole entry): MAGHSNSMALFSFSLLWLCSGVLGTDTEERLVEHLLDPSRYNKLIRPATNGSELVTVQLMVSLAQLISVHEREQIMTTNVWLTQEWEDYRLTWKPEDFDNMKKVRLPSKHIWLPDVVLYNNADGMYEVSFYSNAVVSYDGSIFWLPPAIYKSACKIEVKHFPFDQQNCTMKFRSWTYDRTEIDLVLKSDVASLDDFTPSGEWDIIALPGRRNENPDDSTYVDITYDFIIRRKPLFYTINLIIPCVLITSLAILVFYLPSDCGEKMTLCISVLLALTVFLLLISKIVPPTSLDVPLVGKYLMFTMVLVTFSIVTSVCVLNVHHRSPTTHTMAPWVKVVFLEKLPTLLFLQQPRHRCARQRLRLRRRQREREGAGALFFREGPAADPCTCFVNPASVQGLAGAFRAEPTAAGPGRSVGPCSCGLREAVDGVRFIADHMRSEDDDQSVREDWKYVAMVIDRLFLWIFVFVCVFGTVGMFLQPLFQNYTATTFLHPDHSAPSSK

CN1C2CC1CN(c1ccc(Cl)nc1)C2
pKi [1]: 9.37 | Ratio Ki (Rattus norvegicus): 46.5 | pKi [2]: 7.70

Clc1ccc(N2CC3CC(C2)N3)nn1
pKi [1]: 9.77 | Ratio Ki (Rattus norvegicus): 149 | pKi [2]: 7.60

c1cncc(N2CC3CC(C2)N3)c1
pKi [1]: 10.25 | Ratio Ki (Rattus norvegicus): 24.3 | pKi [2]: 8.87

O=[N+]([O-])c1ccc(N2CC3CC(C2)N3)cc1
pKi [1]: 8.92 | Ratio Ki (Rattus norvegicus): 23300 | pKi [2]: 4.55

Brc1ccc(N2CC3CC(C2)N3)cn1
pKi [1]: 10.41 | Ratio Ki (Rattus norvegicus): 1300 | pKi [2]: 7.30

Clc1ccc(N2CC3CC(C2)N3)cn1
pKi [1]: 10.64 | Ratio Ki (Rattus norvegicus): 178 | pKi [2]: 8.39
